Results published in ChEMBL document CHEMBL3232873, “Development of a bioavailable μ opioid receptor (MOPr) agonist, δ opioid receptor (DOPr) antagonist peptide that evokes antinociception without development of acute tolerance” (J Med Chem, 2014).
Calls of active or inactive are those of the source. *1 amine or outer side, *2 acyl side, *3 side chain or, on linkers, in order; H or OH if unused. Where a SMILES comes first, the peptide text is derived from it. Bridges are numbered along the chain shown (N, C = ends). [ ]: non-standard residue; d: D form. The star is where a group is joined. βGlc = OC[C@H]1O[C@@H](*)[C@H](O)[C@@H](O)[C@@H]1O; Dmt = Cc1cc(O)cc(C)c1C[C@H](N)C(=O)O; dPen = CC(C)(S)[C@@H](N)C(=O)O; Aic = NC1(C(=O)O)Cc2ccccc2C1; CH2CH2 = C(C[*:2])[*:1]

Key:
[1] = target: Delta-type opioid receptor (Rattus norvegicus) (UniProt P33533); experiment: Agonist activity at rat delta opioid receptor expressed in rat C6 cells assessed as stimulation of [35S]-GTPgammaS binding after 1 hr by GF/C filters relative to control; assay type: functional, cell-based
Delta-type opioid receptor (Rattus norvegicus), sequence (P33533 whole entry): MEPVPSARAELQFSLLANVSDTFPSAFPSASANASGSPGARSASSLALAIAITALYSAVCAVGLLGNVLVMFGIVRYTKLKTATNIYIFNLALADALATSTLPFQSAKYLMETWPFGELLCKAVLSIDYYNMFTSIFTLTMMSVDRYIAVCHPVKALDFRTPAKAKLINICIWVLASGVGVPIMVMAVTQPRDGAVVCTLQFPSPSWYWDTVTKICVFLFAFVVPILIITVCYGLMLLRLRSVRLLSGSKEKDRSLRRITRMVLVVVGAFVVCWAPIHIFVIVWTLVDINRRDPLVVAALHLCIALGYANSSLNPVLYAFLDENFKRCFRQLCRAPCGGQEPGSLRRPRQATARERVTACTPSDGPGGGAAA
In short: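 Membranes (10–20 μg protein) from C6 glioma cells stably expressing rat DOPr, incubated 1 h at room temperature in 50 mM Tris-HCl, 100 mM NaCl, 5 mM MgCl2, pH 7.4, with 0.1 nM [35S]GTPγS, 30 μM GDP and varied peptide concentrations. GF/C filtration, scintillation counting. […] At least three assays in duplicate.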

[2] = target: Kappa-type opioid receptor (Homo sapiens) (UniProt P41145); experiment: Agonist activity at human kappa opioid receptor expressed in rat C6 cells assessed as stimulation of [35S]-GTPgammaS binding after 1 hr by GF/C filters relative to control; assay type: functional, cell-based
Kappa-type opioid receptor (Homo sapiens), sequence (P41145 whole entry): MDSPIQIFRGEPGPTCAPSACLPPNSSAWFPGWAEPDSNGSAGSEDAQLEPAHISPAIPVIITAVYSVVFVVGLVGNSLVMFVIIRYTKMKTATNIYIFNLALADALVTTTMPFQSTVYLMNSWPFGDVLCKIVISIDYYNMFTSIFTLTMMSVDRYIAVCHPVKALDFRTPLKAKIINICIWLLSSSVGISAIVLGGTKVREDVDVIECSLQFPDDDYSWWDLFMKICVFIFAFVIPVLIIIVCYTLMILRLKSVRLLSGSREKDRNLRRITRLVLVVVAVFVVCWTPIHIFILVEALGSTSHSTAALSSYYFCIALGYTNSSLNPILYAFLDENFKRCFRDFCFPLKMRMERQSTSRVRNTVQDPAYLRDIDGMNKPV

[3] = target: Delta-type opioid receptor (Rattus norvegicus) (UniProt P33533); experiment: Antagonist activity at rat delta opioid receptor expressed in rat C6 cells assessed as [35S]-GTPgammaS binding after 1 hr by GF/C filters; assay type: functional, cell-based
In short: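 Membranes (10–20 μg protein/well) from C6 glioma cells stably expressing rat DOPr were incubated 1 h at room temperature in 50 mM Tris-HCl, 100 mM NaCl, 5 mM MgCl2, pH 7.4, with 0.1 nM [35S]GTPγS and 30 μM GDP. Bound label was filtered, washed 10× with cold buffer, and scintillation-counted. Ke was derived by formula using a single peptide concentration. Mean ± SEM, ≥3 assays in duplicate.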

Mus musculus [4] = experiment: Antinociceptive effect in C57BL/6 mouse assessed as tail withdrawal latency at 10 mg/kg, ip by warm water tail withdrawal assay relative to 20 secs cutoff time; assay type: functional; settings: route intraperitoneal
In short: (§1)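 Adult male and female C57BL/6 mice (20–35 g, 8–16 weeks). Saline ip, then baseline latency 30 min later. Cumulative ip doses in saline were given at 30 min intervals, with latency read 30 min after each dose. Tail tip (2–3 cm) placed in 50 °C water; withdrawal or flick latency recorded, 20 s cutoff.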

Mus musculus [5] = species: Mus musculus; experiment: Antinociceptive effect in C57BL/6 mouse assessed as tail withdrawal latency by warm water tail withdrawal assay relative to 20 secs cutoff time; assay type: functional, organism-based; in short: as §1
Mus musculus [6] = experiment: Antinociceptive effect in C57BL/6 mouse assessed as tail withdrawal latency at 10 mg/kg, ip measured between 30 and 60 mins by warm water tail withdrawal assay relative to 20 secs cutoff time; assay type: functional, organism-based; parameters: dose 10 mg/kg
Mus musculus [7] = experiment: Antinociceptive effect in C57BL/6 mouse assessed as tail withdrawal latency at 10 mg/kg, ip by warm water tail withdrawal assay in presence of 3.2 mg/kg, ip naltrexone nonselective opioid antagonist; assay type: functional, organism-based
In short: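 C57BL/6 mice, both sexes. Saline or 3.2 mg/kg naltrexone ip 30 min before 10 mg/kg test compound ip, all in saline. Tail-withdrawal latency in 50 °C water (20 s cutoff) read 30 min after pretreatment and 30 min after test injection.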

Mus musculus [8] = experiment: Antinociceptive effect in C57BL/6 mouse assessed as maximum effect at 10 mg/kg, ip after 30 mins by acute tolerance/warm water tail withdrawal assay; assay type: functional, organism-based; parameters: dose 10 mg/kg
In short: (§2)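 Separate groups of C57BL/6 mice got ip saline or 10 mg/kg compound after baseline, with 50 °C tail-withdrawal latency (20 s cutoff) at 15, 30, 45, 60 and 90 min. At 90–120 min all mice received 10 mg/kg ip, read at 15, 30, 60 and 90 min. AUC over baseline was computed per mouse and averaged by group; naive and pretreated groups compared by t-test.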

Mus musculus [9] = experiment: Antinociceptive effect in C57BL/6 mouse assessed as maximum effect at 10 mg/kg, ip after 90 mins by acute tolerance/warm water tail withdrawal assay; assay type: functional, organism-based; parameters: dose 10 mg/kg; in short: as §2
Mus musculus [10] = experiment: Antinociceptive effect in C57BL/6 mouse assessed as maximum effect at 10 mg/kg, ip after 90 mins followed by treated with second dose measured up to 200 mins by acute tolerance/warm water tail withdrawal assay; assay type: functional, organism-based; parameters: dose 10 mg/kg; in short: as §2
[11] = target: Mu-type opioid receptor (Rattus norvegicus) (UniProt P33535); experiment: Agonist activity at rat mu opioid receptor expressed in rat C6 cells assessed as stimulation of [35S]-GTPgammaS binding after 1 hr by GF/C filters relative to control; assay type: functional, cell-based
Mu-type opioid receptor (Rattus norvegicus), sequence (P33535 whole entry): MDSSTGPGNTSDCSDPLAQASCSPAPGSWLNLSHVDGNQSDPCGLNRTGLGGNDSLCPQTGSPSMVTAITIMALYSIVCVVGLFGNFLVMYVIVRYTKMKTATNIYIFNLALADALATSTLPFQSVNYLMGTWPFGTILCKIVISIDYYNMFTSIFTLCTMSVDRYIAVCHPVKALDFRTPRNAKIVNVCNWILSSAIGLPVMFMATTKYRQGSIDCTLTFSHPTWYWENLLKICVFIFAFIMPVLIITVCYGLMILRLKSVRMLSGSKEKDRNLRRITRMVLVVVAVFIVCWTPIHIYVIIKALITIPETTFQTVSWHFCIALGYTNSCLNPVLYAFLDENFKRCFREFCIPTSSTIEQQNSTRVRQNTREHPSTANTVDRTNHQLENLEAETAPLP
In short: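 C6 glioma membranes (rat MOPr, stable; 10–20 μg protein) incubated 1 h at room temperature in 50 mM Tris-HCl, 100 mM NaCl, 5 mM MgCl2, pH 7.4, with 0.1 nM [35S]GTPγS, 30 μM GDP and varying peptide concentrations. GF/C filtration, counting. […] EC50 and maximum from nonlinear regression. At least three assays in duplicate.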

SMILES	Efficacy [1]	Efficacy [2]	Ke [3] [nM]	Activity (Mus musculus [4]) [%]	Activity (Mus musculus [5])	Activity (Mus musculus [6])	Activity (Mus musculus [7])	Activity (Mus musculus [8])	Activity (Mus musculus [9])	Activity (Mus musculus [10])	Efficacy [11] [%]
Cc1cc(O)cc(C)c1C[C@H](N)C(=O)N[C@@H]1CSCCSC(C)(C)[C@H](C(=O)N[C@@H](CO)C(N)=O)NC(=O)C2(Cc3ccccc3C2)NC1=O (H-[Dmt][dC][Aic][dPen]S-NH2; linker 2-4 via CH2CH2)	inactive	inactive	–	–	–	–	–	–	–	–	–
Cc1cc(O)cc(C)c1C[C@H](N)C(=O)N[C@@H]1CSCCSC(C)(C)[C@H](C(=O)N[C@@H](CO)C(=O)O)NC(=O)C2(Cc3ccccc3C2)NC1=O (H-[Dmt][dC][Aic][dPen]S-OH; linker 2-4 via CH2CH2)	inactive	inactive	–	–	–	–	–	–	–	–	–
Cc1cc(O)cc(C)c1C[C@H](N)C(=O)N[C@@H]1CSCCSC(C)(C)[C@H](C(=O)N[C@@H](CO[C@@H]2O[C@H](CO)[C@@H](O)[C@H](O)[C@H]2O)C(N)=O)NC(=O)C2(Cc3ccccc3C2)NC1=O (H-[Dmt][dC][Aic][dPen]S(βGlc)-NH2; linker 2-4 via CH2CH2)	inactive	inactive	6.1	80	Dose-dependent effect	Active	inactive	Active	inactive	Active	–
Cc1cc(O)cc(C)c1C[C@H](N)C(=O)N[C@@H]1CSCCSC(C)(C)[C@H](C(=O)O)NC(=O)C2(Cc3ccccc3C2)NC1=O (H-[Dmt][dC][Aic][dPen]-OH; linker 2-4 via CH2CH2)	inactive	inactive	4.4	–	–	–	–	–	–	–	59
